Test results reported in ChEMBL document CHEMBL4196175, “First SAR Study for Overriding NRAS Mutant Driven Acute Myeloid Leukemia” (J Med Chem, 2018).
Active and inactive are the calls of the source. No cut-off for these calls is given here.

Legend:
Activated CDC42 kinase 1 [1] = target: T1, Activated CDC42 kinase 1 (Homo sapiens, UniProt Q07912); assay: Inhibition of ACK1 (unknown origin) by radiometric biochemical kinase assay
Target sequence in this assay (Q07912 whole entry): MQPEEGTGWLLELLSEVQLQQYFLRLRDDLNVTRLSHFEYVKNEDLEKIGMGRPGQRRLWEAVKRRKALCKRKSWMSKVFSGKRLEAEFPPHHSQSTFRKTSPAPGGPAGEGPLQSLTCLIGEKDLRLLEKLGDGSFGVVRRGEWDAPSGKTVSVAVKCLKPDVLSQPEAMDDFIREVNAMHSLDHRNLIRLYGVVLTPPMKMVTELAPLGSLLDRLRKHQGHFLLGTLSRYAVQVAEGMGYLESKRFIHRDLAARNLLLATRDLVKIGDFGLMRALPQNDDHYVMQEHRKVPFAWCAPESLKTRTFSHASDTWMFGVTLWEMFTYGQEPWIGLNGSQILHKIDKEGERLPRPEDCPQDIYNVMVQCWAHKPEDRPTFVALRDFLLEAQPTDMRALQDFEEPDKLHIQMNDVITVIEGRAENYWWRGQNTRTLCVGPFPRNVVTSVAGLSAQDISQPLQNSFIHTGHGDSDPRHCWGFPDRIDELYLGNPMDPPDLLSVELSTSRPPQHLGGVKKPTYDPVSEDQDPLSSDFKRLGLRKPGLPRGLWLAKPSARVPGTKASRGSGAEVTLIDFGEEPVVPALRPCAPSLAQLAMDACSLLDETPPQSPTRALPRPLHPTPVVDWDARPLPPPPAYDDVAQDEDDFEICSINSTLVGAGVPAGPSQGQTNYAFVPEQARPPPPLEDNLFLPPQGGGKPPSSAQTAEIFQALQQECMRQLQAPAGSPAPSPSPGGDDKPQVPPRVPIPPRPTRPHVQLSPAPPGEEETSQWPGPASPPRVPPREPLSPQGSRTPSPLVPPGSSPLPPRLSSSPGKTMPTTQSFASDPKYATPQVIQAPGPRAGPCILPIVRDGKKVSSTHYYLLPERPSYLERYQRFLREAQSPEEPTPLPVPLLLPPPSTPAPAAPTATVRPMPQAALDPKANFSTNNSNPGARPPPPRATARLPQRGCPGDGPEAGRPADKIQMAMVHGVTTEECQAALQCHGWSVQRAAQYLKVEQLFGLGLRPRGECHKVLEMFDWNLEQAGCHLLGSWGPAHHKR

[2] = Growth inhibition of parental mouse BA/F3 cells after 72 hrs by celltiter-glo assay; type: cell-based, BaF3
OCI-AML-3 [3] = assay: Growth inhibition of human OCI-AML3 cells harboring NRAS-Q61L mutant after 72 hrs by celltiter-glo assay; type: functional; conditions: OCI-AML-3, 72 h
[4] = Metabolic stability in dog liver microsomes assessed as compound remaining at 1 uM after 30 mins; type: ADME, Canis lupus familiaris, microsome; conditions: read-out: Stability
[5] = Metabolic stability in rat liver microsomes assessed as compound remaining at 1 uM after 30 mins; type: ADME, microsome; conditions: read-out: Stability
[6] = Metabolic stability in mouse liver microsomes assessed as compound remaining at 1 uM after 30 mins; type: ADME, microsome; conditions: read-out: Stability
CYP1A2 = target: T2, CYP1A2 (Homo sapiens, UniProt P05177); assay: Inhibition of CYP1A2 (unknown origin) assessed as activity remaining at 10 uM relative to control; type: ADME; conditions: read-out: Activity
T2 sequence (P05177 whole entry): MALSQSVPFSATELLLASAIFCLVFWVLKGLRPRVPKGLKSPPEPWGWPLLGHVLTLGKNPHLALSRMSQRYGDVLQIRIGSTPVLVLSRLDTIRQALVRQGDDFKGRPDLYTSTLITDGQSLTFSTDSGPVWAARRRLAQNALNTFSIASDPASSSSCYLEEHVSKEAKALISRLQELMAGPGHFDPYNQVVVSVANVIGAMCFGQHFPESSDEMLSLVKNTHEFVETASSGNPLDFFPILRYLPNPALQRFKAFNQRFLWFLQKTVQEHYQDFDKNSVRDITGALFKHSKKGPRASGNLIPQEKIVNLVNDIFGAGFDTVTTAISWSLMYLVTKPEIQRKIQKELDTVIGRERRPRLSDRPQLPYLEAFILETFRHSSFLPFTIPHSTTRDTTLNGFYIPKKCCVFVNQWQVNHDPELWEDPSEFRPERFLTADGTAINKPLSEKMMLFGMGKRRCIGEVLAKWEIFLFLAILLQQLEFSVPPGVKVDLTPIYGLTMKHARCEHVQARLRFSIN

CYP2D6 = CYP2D6 (Homo sapiens, UniProt P10635); assay: Inhibition of CYP2D6 (unknown origin) assessed as activity remaining at 10 uM relative to control; type: ADME; conditions: read-out: Activity
Sequence of CYP2D6 (P10635 whole entry): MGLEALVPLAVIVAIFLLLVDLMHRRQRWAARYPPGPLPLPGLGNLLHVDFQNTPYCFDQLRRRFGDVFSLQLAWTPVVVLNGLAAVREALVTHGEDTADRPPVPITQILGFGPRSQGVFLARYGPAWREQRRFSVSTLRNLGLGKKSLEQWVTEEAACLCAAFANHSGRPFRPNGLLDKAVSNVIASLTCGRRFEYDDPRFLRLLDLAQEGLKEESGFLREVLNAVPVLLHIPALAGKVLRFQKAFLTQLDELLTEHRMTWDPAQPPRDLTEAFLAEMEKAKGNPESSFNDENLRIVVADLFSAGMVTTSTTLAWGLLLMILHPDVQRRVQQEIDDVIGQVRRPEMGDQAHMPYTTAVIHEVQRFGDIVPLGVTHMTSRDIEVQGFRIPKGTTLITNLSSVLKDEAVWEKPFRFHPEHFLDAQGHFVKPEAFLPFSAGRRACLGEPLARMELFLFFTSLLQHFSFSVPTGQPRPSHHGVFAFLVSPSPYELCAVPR

CYP3A4 = CYP3A4 (Homo sapiens, UniProt P08684); assay: Inhibition of CYP3A4 (unknown origin) assessed as activity remaining at 10 uM relative to control; type: ADME; conditions: read-out: Activity
Sequence of CYP3A4 (P08684 whole entry): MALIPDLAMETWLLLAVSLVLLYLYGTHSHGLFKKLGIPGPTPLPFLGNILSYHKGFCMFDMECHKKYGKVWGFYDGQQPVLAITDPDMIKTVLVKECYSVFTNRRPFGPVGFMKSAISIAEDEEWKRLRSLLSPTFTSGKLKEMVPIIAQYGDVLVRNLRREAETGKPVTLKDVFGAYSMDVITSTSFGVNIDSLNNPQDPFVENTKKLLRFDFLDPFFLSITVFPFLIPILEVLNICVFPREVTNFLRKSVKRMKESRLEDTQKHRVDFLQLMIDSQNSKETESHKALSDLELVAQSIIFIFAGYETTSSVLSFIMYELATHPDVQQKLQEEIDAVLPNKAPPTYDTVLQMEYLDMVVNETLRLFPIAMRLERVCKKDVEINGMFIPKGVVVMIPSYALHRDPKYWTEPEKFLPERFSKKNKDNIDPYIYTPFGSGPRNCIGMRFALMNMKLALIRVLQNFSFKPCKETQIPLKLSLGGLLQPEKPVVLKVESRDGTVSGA

[7] = target: Activated CDC42 kinase 1 (Mus musculus) (UniProt O54967); assay: Inhibition of ACK1 in mouse BA/F3 cells harboring NRAS-G12D mutant assessed as reduction in P70S6K1 phosphorylation at Thr421/Ser424 at 1 uM after 2 hrs by Western blot analysis; type: cell-based
Sequence of Activated CDC42 kinase 1 (Mus musculus) (O54967 whole entry): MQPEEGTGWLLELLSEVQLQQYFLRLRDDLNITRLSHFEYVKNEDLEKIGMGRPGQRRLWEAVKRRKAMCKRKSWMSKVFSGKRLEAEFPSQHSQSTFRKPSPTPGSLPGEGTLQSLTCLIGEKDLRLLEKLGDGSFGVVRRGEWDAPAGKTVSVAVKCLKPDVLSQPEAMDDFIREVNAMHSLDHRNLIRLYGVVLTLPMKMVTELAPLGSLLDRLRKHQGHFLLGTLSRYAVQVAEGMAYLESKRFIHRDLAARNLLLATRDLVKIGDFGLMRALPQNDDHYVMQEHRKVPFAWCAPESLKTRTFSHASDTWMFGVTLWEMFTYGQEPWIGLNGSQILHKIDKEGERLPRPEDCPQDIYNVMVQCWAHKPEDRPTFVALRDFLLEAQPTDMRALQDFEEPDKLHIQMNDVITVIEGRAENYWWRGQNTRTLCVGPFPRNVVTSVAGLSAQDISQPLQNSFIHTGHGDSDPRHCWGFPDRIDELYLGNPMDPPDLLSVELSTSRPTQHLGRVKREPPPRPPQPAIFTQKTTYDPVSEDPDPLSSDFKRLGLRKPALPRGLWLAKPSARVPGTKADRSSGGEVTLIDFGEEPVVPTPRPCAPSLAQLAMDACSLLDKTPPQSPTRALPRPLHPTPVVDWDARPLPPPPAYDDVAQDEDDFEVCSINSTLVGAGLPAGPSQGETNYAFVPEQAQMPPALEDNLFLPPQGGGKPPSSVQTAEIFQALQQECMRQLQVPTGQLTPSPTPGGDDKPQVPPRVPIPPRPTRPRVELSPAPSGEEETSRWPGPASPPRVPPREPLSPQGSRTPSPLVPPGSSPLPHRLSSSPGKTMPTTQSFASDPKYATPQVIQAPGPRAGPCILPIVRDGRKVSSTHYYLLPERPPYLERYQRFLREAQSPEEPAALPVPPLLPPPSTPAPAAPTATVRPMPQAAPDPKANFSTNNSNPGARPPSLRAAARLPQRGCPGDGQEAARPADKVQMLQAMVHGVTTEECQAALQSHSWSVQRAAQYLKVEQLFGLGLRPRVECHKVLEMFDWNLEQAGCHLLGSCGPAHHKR
Summary of the method: (§1)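 Ba/F3-NRAS-G12D or OCI-AML3 cells exposed 2 h to compounds (1 µM, or a dose series in OCI-AML3); phospho-p70S6K1, phospho-AKT S473, phospho-JNK and phospho-p38 assessed by western blot, actin as loading control.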

Activated CDC42 kinase 1 [8] = target: T1, Activated CDC42 kinase 1; assay: Inhibition of ACK1 in human OCI-AML3 cells harboring NRAS Q61L mutant assessed as reduction in AKT phosphorylation at S473 at 1 uM after 2 hrs by Western blot analysis; type: cell-based; summary of the method: as §1
Target sequence in this assay (Q07912 whole entry, looked up): as the sequence (Q07912 whole entry) above

[9] = target: T3, Mitogen-activated protein kinase kinase kinase kinase 2 (Homo sapiens) (UniProt Q12851); assay: Inhibition of GCK in human OCI-AML3 cells harboring NRAS Q61L mutant assessed as reduction in JNK phosphorylation at T183/Y185 at 1 uM after 2 hrs by Western blot analysis; type: cell-based; summary of the method: as §1
T3 sequence (whole entry): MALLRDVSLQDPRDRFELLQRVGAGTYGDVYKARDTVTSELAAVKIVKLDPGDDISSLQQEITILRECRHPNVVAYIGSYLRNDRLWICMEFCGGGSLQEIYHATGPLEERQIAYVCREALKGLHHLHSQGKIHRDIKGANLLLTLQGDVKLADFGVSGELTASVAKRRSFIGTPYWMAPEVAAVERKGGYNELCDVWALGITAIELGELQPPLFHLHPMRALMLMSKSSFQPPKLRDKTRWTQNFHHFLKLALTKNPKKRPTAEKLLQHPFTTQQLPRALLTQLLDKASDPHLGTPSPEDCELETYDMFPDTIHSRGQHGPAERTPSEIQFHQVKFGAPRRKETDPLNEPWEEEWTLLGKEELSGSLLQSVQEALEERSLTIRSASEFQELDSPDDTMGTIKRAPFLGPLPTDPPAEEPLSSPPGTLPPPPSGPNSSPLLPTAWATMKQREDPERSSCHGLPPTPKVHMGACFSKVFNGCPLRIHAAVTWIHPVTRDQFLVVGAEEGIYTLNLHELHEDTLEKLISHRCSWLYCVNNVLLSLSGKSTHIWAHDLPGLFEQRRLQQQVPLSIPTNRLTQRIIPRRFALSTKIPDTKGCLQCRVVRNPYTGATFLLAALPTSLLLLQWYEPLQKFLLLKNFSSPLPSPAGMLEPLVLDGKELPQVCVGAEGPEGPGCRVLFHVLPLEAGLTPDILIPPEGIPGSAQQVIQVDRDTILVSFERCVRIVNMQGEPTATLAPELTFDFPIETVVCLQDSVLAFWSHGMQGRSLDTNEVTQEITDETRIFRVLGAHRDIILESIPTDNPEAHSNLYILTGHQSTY

[10] = target: T3, Mitogen-activated protein kinase kinase kinase kinase 2 (Homo sapiens); assay: Inhibition of GCK in human OCI-AML3 cells harboring NRAS Q61L mutant assessed as reduction in p38 phosphorylation at Thr180/Tyr182 at 1 uM after 2 hrs by Western blot analysis; type: cell-based; summary of the method: as §1
OCI-AML-3 [11] = assay: Growth inhibition of ACK1/GCK knockdown human OCI-AML3 cells harboring NRAS-Q61L mutant at 0.2 uM after 72 hrs by celltiter-glo assay; type: functional, cell-based
OCI-AML-3 [12] = assay: Inhibition of anchorage-independent cell growth in human OCI-AML3 cells harboring NRAS Q61L mutant assessed as reduction in colony size at 0.1 to 1 uM after 14 days by iodonitrotetrazolium chloride staining-based soft agar assay; type: functional
Summary of the method: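 OCI-AML3 cells embedded in 0.7% low-melting agar, incubated 2 weeks with compound at 0.1 or 1 µM; colony number and colony size per well measured by automated image analysis; n = 3 per condition, SD, one-way ANOVA.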

IC50 (Activated CDC42 kinase 1 [1])	GI50 (OCI-AML-3 [3])	remaining at 0.5 h, 1 µM [4]	remaining at 0.5 h, 1 µM [5]	remaining at 0.5 h, 1 µM [6]	activity at 10 µM (CYP1A2)	activity at 10 µM (CYP2D6)	activity at 10 µM (CYP3A4)	reduction in P70S6K1 phosphorylation (active/inactive) [7]	reduction in AKT S473 phosphorylation (qualitative) (Activated CDC42 kinase 1 [8])	reduction in JNK phosphorylation (qualitative call) [9]	inhibition [10]	SMILES	GI50 at 72 h [2]	growth inhibition (GI) (OCI-AML-3 [11])	growth inhibition (GI) (OCI-AML-3 [12])
13 nM	122 nM	23.3%	38.3%	24.2%	81.8%	32.8%	94.2%	Active	Active	Active	Active	CCN1CCN(C(=O)c2ccc(Nc3ncc4c(n3)N(C)C(=O)N(c3cc(NC(=O)c5cccc(C(F)(F)F)c5)ccc3C)C4)cn2)CC1	728 nM	Active	–
6 nM	37 nM	43.1%	76.5%	58.7%	67.5%	4.9%	21.6%	Active	Active	Active	Active	Cc1ccc(Nc2ncc3c(n2)N(C)C(=O)N(c2cc(NC(=O)c4ccc(CN5CCC(N(C)C)C5)c(C(F)(F)F)c4)ccc2C)C3)cn1 (configuration not stated)	636 nM	–	Active
9 nM	208 nM	69.9%	82.3%	74.7%	88.2%	72%	> 100%	Active	Active	Active	Active	Cc1cc(Nc2ncc3c(n2)N(C)C(=O)N(c2cc(NC(=O)c4cccc(C(F)(F)F)c4)ccc2C)C3)n(C)n1	2060 nM	Active	–
8 nM	179 nM	38%	75.4%	49.1%	87.2%	83.1%	88.5%	–	–	–	–	CC(=O)N1CCN(c2ccc(Nc3ncc4c(n3)N(C)C(=O)N(c3cc(NC(=O)c5cccc(C(F)(F)F)c5)ccc3C)C4)cn2)CC1	402 nM	Active	Active

SMILES	IC50 (Activated CDC42 kinase 1 [1])	GI50 (OCI-AML-3 [3])	remaining at 0.5 h, 1 µM [4]	remaining at 0.5 h, 1 µM [5]	remaining at 0.5 h, 1 µM [6]	activity at 10 µM (CYP1A2)	activity at 10 µM (CYP2D6)	activity at 10 µM (CYP3A4)	reduction in P70S6K1 phosphorylation (active/inactive) [7]	reduction in AKT S473 phosphorylation (qualitative) (Activated CDC42 kinase 1 [8])	reduction in JNK phosphorylation (qualitative call) [9]	inhibition [10]	GI50 at 72 h [2]	growth inhibition (GI) (OCI-AML-3 [11])	growth inhibition (GI) (OCI-AML-3 [12])
Cc1ccc(NC(=O)c2cccc(C(F)(F)F)c2)cc1N1Cc2cnc(N)nc2N(C)C1=O	18 nM	466 nM	67.9%	81.3%	80%	89.2%	82.2%	> 100%	Active	Active	Active	Active	2110 nM	–	Active
